Reference: ChEMBL document CHEMBL1821718, “Curcumin recognizes a unique binding site of tubulin” (J Med Chem, 2011)
Calls of active or inactive are those of the source. No cut-off for these calls is given here.

What was measured:
[1] = Inhibition of goat brain tubulin polymerization assessed as turbidity by UV spectrophotometry; design: species or system Capra hircus
Summary of the method: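 Goat brain tubulin in PEM buffer (50 mM PIPES pH 7, 1 mM EGTA, 0.5 mM MgCl2) with 1 mM GTP. Assembly initiated with 10% DMSO at 37 °C and turbidity followed at 360 nm. Half-maximal inhibition taken as the concentration reducing polymer mass by 50%; run in triplicate, at least two repetitions.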

[2] = organism: Capra hircus; experiment: Binding affinity to goat brain tubulin by isothermal titration calorimetry
[3] = test system: A549; experiment: Antiproliferative activity against human A549 cells assessed as loss of cell viability after 48 hrs by MTT assay; type: functional, cell-based; conditions: A549, 48 h
Summary of the method: (§1)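 Cells seeded at 1 × 10^4 per well in DMEM with 10% FBS, 1 mM L-glutamine and antibiotics at 37 °C, 5% CO2. Exposed to 0–50 μM compound for 48 h. MTT (2 mg/mL in PBS) added until purple precipitate formed; absorbance read at 570 nm against 650 nm reference. Mean ± SEM, n = 4; IC50 taken from concentration-response.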

[4] = test system: HeLa; experiment: Induction of cell cycle arrest in human HeLa cells assessed as accumulation in G2/M phase at 5 uM after 24 hrs by flow cytometry; type: functional, cell-based
[5] = test system: MCF7; experiment: Cell cycle arrest in nocodazole pre-treated human MCF7 cells; type: functional, cell-based
[6] = test system: HeLa; experiment: Cell cycle arrest in nocodazole pre-treated human HeLa cells at 5 uM assessed as accumulation in G2/M phase after 8 hrs by flow cytometry; type: functional
Summary of the method: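 HeLa cells at 1 × 10^6 cells/mL held 20 h in nocodazole (2 μM in methods; 1.5 μM in text), washed, then given fresh medium with 5 μM compound for 8 h. Fixed in ice-cold methanol, treated 4 h at 37 °C with 1 mg/mL RNase A, stained with PI. G2/M fraction measured by FACS.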

[7] = test system: A549; experiment: Induction of apoptosis in human A549 cells assessed as apoptotic cells at 5 uM after 48 hrs by FITC-conjugated annexin-V/PI assay; type: functional
Summary of the method: (§2)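 About 1 × 10^6 A549 or HeLa cells treated with 0–5 μM compound for 48 h. Stained 15 min at room temperature in the dark with FITC-annexin V (1 μg/mL) and PI (0.5 μg/mL) in Ca2+-enriched binding buffer. Annexin-V-positive fraction quantified by flow cytometry.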

[8] = test system: HeLa; experiment: Induction of apoptosis in human HeLa cells assessed as apoptotic cells at 5 uM after 48 hrs by FITC-conjugated annexin-V/PI assay; type: functional; summary of the method: as §2
[9] = test system: A549; experiment: Induction of apoptosis in human A549 cells assessed as abnormality in nuclear DNA at 5 uM by DAPI staining technique; type: functional, cell-based
[10] = test system: HeLa; experiment: Induction of apoptosis in human HeLa cells assessed as abnormality in nuclear DNA at 5 uM by DAPI staining technique; type: functional, cell-based
[11] = test system: A549; experiment: Disruption of human A549 cell morphology at 2.5 to 5 uM after 24 hrs by phase contrast microscopy; type: functional, cell-based
Summary of the method: (§3)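 A549 and HeLa cells grown in DMEM with 10% FBS at 37 °C, 5% CO2, exposed to 2.5 or 5 μM compound for 24 h. Morphology of control and treated cells recorded by inverted phase-contrast microscopy.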

[12] = test system: HeLa; experiment: Disruption of human HeLa cell morphology at 2.5 to 5 uM after 24 hrs by phase contrast microscopy; type: functional, cell-based; summary of the method: as §3
[13] = test system: A549; experiment: Disruption of interphase microtubule network in human A549 cells at 2.5 uM after 24 hrs by confocal microscopy; type: functional, cell-based
Summary of the method: (§4)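 A549 or HeLa cells at 10^6 cells/mL exposed to 0–2.5 μM compound for 24 h. PBS-washed, fixed in 2% paraformaldehyde, permeabilized 1 h (0.1% Na citrate, 0.1% Triton), blocked in 5% BSA. Stained with mouse anti-α-tubulin (1:200) then rhodamine anti-mouse IgG (1:150) plus DAPI 1 μg/mL. Interphase network imaged by confocal microscopy; n = 3.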

[14] = test system: HeLa; experiment: Disruption of interphase microtubule network in human HeLa cells at 2.5 uM after 24 hrs by confocal microscopy; type: functional, cell-based; summary of the method: as §4
[15] = test system: A549; experiment: Perturbation of spindle microtubule and chromosomal organization in human A549 cells at 2.5 uM after 24 hrs by immunofluorescence method; type: functional, cell-based
Summary of the method: (§5)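 Cells exposed to 0–2.5 μM compound for 24 h, fixed in 2% paraformaldehyde, permeabilized, blocked with 5% BSA. Spindles stained with anti-α-tubulin (1:200) and rhodamine secondary (1:150); chromosomes stained with DAPI (1 μg/mL). Bipolar spindle and metaphase-plate alignment scored by confocal microscopy; three experiments.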

[16] = test system: HeLa; experiment: Perturbation of spindle microtubule and chromosomal organization in human HeLa cells at 2.5 uM after 24 hrs by immunofluorescence method; type: functional, cell-based; summary of the method: as §5
[17] = Binding affinity to goat brain tubulin by spectrofluorimetry
[18] = test system: HeLa (Homo sapiens); experiment: Induction of cell cycle arrest in human HeLa cells assessed as accumulation in G2/M phase at 5 uM after 24 hrs by flow cytometry
[19] = test system: HeLa; experiment: Antiproliferative activity against human HeLa cells assessed as loss of cell viability after 48 hrs by MTT assay; type: functional, cell-based; summary of the method: as §1
[20] = test system: A549; experiment: Disruption of interphase microtubule network in human A549 cells after 24 hrs by confocal microscopy; type: functional, cell-based; summary of the method: as §4
[21] = test system: HeLa; experiment: Disruption of interphase microtubule network in human HeLa cells after 24 hrs by confocal microscopy; type: functional, cell-based; summary of the method: as §4

COc1cc(/C=C/c2cc(/C=C/c3ccc(O)c(OC)c3)n(-c3cccc([N+](=O)[O-])c3)n2)ccc1O
IC50 [1]: 36 µM

O=C(O)/C=C/c1ccccc1O
Activity [2]: inactive

COc1cc(/C=C/C(=O)CC(=O)/C=C/c2ccc(O)c(OC)c2)ccc1O [CURCUMIN]
IC50 [1]: 20 µM
IC50 [3]: 17 µM
Activity [4]: inactive
Activity [5]: Active
Activity [6]: 18%
Activity [7]: 16%
Activity [8]: 8%
Activity [9]: inactive
Activity [10]: inactive
Activity [11]: inactive
Activity [12]: inactive
Activity [13]: inactive
Activity [14]: inactive
Activity [15]: inactive
Activity [16]: inactive
Ka [17]: 5.01 ×10⁵ /M
Activity [18]: inactive

COc1cc(/C=C/c2cc(/C=C/c3ccc(O)c(OC)c3)on2)ccc1O
IC50 [1]: 26 µM

COc1cc(C=C(C(=O)/C=C/c2ccc(O)c(OC)c2)C(=O)/C=C/c2ccc(O)c(OC)c2)ccc1O
IC50 [1]: 16 µM
IC50 [19]: 6 µM
IC50 [3]: 7 µM
Activity [4]: inactive
Activity [6]: 35%
Activity [7]: 45%
Activity [8]: 38%
Activity [9]: Active
Activity [10]: Active
Activity [11]: Active
Activity [12]: Active
Activity [13]: Active
Activity [14]: Active
Activity [15]: Active
Activity [16]: Active
Activity [20]: Dose-dependent effect
Activity [21]: Dose-dependent effect
Ka [17]: 2.5 ×10⁶ /M

COc1cc(/C=C/C(=O)CC(=O)/C=C/c2ccc(OC(C)=O)c(OC)c2)ccc1OC(C)=O
IC50 [1]: 60 µM

COc1cc(/C=C/c2cc(/C=C/c3ccc(O)c(OC)c3)n(-c3ccc(F)cc3)n2)ccc1O
IC50 [1]: 34 µM

O=C(O)/C=C/c1ccc(O)c(O)c1
Activity [2]: inactive

COc1cc(/C=C/c2cc(/C=C/c3ccc(O)c(OC)c3)[nH]n2)ccc1O [CURCUMIN PYRAZOLE]
IC50 [1]: 23 µM

COc1ccc(-n2nc(/C=C/c3ccc(O)c(OC)c3)cc2/C=C/c2ccc(O)c(OC)c2)cc1
IC50 [1]: 38 µM

O=C(O)/C=C/c1ccccc1
Activity [2]: inactive

O=C(O)/C=C/c1ccc(O)cc1O
Activity [2]: inactive

COc1ccc(/C=C/C(=O)O)cc1OC
Activity [2]: inactive
